In brackets after ≈: the same amount, converted by molar mass.
Key:
Enterobacter cloacae [1] = experiment: Antibacterial activity against TEM-1/CTX-M-15 expressing Enterobacter cloacae isolate 62 after 18 to 24 hrs by two-fold broth microdilution assay; type: functional
Kluyvera intermedia = experiment: Antibacterial activity against TEM-1/SHV-12/[…] expressing Enterobacter intermedius isolate 243 after 18 to 24 hrs by two-fold broth microdilution assay; type: functional
How it was run: (§1)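 CLSI two-fold broth microdilution was used. Compounds were dissolved in DMSO, brought to 10 mg/mL in medium, then serially diluted in Mueller Hinton broth over 400–0.09 µg/mL. Overnight MHB cultures were diluted to 10^6 CFU/mL, and 10 µL was added per well. Plates were incubated 18–24 h at 37 °C, then 0.2 mg/mL INT was added for 30 min at 37 °C. MIC was the lowest concentration with no visible growth or pink colour, triplicate.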

Aeromonas hydrophila [2] = experiment: Antibacterial activity against Aeromonas hydrophila FNSST 014 after 18 to 24 hrs by two-fold broth microdilution assay; type: functional; how it was run: as §1
Aeromonas caviae [3] = experiment: Antibacterial activity against TEM-1/CTX-M-15 expressing Aeromonas caviae isolate 260 after 18 to 24 hrs by two-fold broth microdilution assay; type: functional; how it was run: as §1
Clostridium perfringens [4] = experiment: Antibacterial activity against Clostridium perfringens FNSST 4999 after 18 to 24 hrs by two-fold broth microdilution assay; type: functional
How it was run: (§2)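 CLSI two-fold broth microdilution. Compounds dissolved in DMSO, 10 mg/mL stock, serially diluted to 400–0.09 µg/mL in Mueller Hinton broth. Wells inoculated with 10^6 CFU/mL bacteria and incubated 18–24 h at 37 °C. 0.2 mg/mL INT added for 30 min. MIC taken as the lowest concentration with no visible growth or pink colour. Triplicate.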

Pseudomonas aeruginosa [5] = experiment: Antibacterial activity against Pseudomonas aeruginosa FNSST 982 assessed as diameter of zone of inhibition at 15 ug/disc after 24 hrs by disc diffusion method; type: functional, organism-based
How it was run: (§3)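 Gentamicin 15 µg disc run as positive control in CLSI disc diffusion. Lawn of 100 µL of 10^6 cfu/mL bacteria on Mueller Hinton agar, incubated 24 h at 37 °C. Zone diameter measured in mm including the 6 mm disc, triplicate, mean ± SE.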

Staphylococcus aureus [6] = experiment: Antibacterial activity against Staphylococcus aureus ATCC 25923 assessed as diameter of zone of inhibition at 15 ug/disc after 24 hrs by disc diffusion method; type: functional, organism-based; how it was run: as §3
Escherichia coli [7] = experiment: Antibacterial activity against […] expressing Escherichia coli isolate 235 after 18 to 24 hrs by two-fold broth microdilution assay; type: functional; how it was run: as §2
Pseudomonas aeruginosa [8] = experiment: Antibacterial activity against GIM-1 expressing Pseudomonas aeruginosa isolate 197 after 18 to 24 hrs by two-fold broth microdilution assay; type: functional; how it was run: as §1
Escherichia coli [9] = experiment: Antibacterial activity against Escherichia coli FNSST 982 after 18 to 24 hrs by two-fold broth microdilution assay; type: functional; how it was run: as §1
Escherichia coli [10] = experiment: Antibacterial activity against […] expressing Escherichia coli isolate 4024 after 18 to 24 hrs by two-fold broth microdilution assay; type: functional; how it was run: as §2
Escherichia coli [11] = experiment: Antibacterial activity against Escherichia coli FNSST 982 assessed as diameter of zone of inhibition at 15 ug/disc after 24 hrs by disc diffusion method; type: functional, organism-based; how it was run: as §3
Klebsiella pneumoniae [12] = experiment: Antibacterial activity against Klebsiella pneumoniae FNSST 011 assessed as diameter of zone of inhibition at 15 ug/disc after 24 hrs by disc diffusion method; type: functional, organism-based; how it was run: as §3
Enterobacter cloacae [13] = experiment: Antibacterial activity against CTX-15 expressing Enterobacter cloacae isolate 51 after 18 to 24 hrs by two-fold broth microdilution assay; type: functional
Enterococcus faecalis [14] = experiment: Antibacterial activity against Enterococcus faecalis ATCC 29212 assessed as diameter of zone of inhibition at 15 ug/disc after 24 hrs by disc diffusion method; type: functional, organism-based; how it was run: as §3
Aeromonas hydrophila [15] = experiment: Antibacterial activity against Aeromonas hydrophila FNSST 014 assessed as diameter of zone of inhibition at 15 ug/disc after 24 hrs by disc diffusion method; type: functional, organism-based; how it was run: as §3
Pseudomonas aeruginosa [16] = experiment: Antibacterial activity against Pseudomonas aeruginosa FNSST 982 after 18 to 24 hrs by two-fold broth microdilution assay; type: functional; how it was run: as §1
Clostridium perfringens [17] = experiment: Antibacterial activity against Clostridium perfringens FNSST 4999 assessed as diameter of zone of inhibition at 15 ug/disc after 24 hrs by disc diffusion method; type: functional, organism-based; how it was run: as §3
Bacillus cereus [18] = experiment: Antibacterial activity against Bacillus cereus ATCC 11778 assessed as diameter of zone of inhibition at 15 ug/disc after 24 hrs by disc diffusion method; type: functional, organism-based; how it was run: as §3
Bacillus cereus [19] = experiment: Antibacterial activity against Bacillus cereus ATCC 11778 after 18 to 24 hrs by two-fold broth microdilution assay; type: functional; how it was run: as §1
Staphylococcus aureus [20] = experiment: Antibacterial activity against Staphylococcus aureus ATCC 25923 after 18 to 24 hrs by two-fold broth microdilution assay; type: functional; how it was run: as §1
Klebsiella pneumoniae [21] = experiment: Antibacterial activity against Klebsiella pneumoniae FNSST 011 after 18 to 24 hrs by two-fold broth microdilution assay; type: functional; how it was run: as §1
[22] = system: Stenotrophomonas maltophilia; experiment: Antibacterial activity against […] expressing Stenotrophomonas maltophilia isolate 125 after 18 to 24 hrs by two-fold broth microdilution assay; type: functional; how it was run: as §1
Escherichia coli [23] = experiment: Antibacterial activity against TEM-1/SHV-12 expressing Escherichia coli isolate 237 after 18 to 24 hrs by two-fold broth microdilution assay; type: functional; how it was run: as §2
Klebsiella pneumoniae [24] = experiment: Antibacterial activity against TEM-1/SHV-12 expressing Klebsiella pneumoniae isolate 303 after 18 to 24 hrs by two-fold broth microdilution assay; type: functional; how it was run: as §1
Acinetobacter baumannii = experiment: Antibacterial activity against SIM-1 expressing Acinetobacter baumannii isolate 170 after 18 to 24 hrs by two-fold broth microdilution assay; type: functional; how it was run: as §2
Aeromonas hydrophila [25] = experiment: Antibacterial activity against TEM-1/SHV-12 expressing Aeromonas hydrophila isolate 268 after 18 to 24 hrs by two-fold broth microdilution assay; type: functional; how it was run: as §1
Aeromonas caviae [26] = experiment: Antibacterial activity against […] expressing Aeromonas caviae isolate 258 after 18 to 24 hrs by two-fold broth microdilution assay; type: functional; how it was run: as §1
Enterobacter cloacae [27] = experiment: Antibacterial activity against TEM-1/SHV-12 expressing Enterobacter cloacae isolate 306 after 18 to 24 hrs by two-fold broth microdilution assay; type: functional
Enterococcus faecalis [28] = experiment: Antibacterial activity against Enterococcus faecalis ATCC 29212 after 18 to 24 hrs by two-fold broth microdilution assay; type: functional; how it was run: as §1
Staphylococcus aureus [29] = experiment: Antibacterial activity against Staphylococcus aureus ATCC 25923 assessed as diameter of zone of inhibition at 250 ug/disc after 24 hrs by disc diffusion method; type: functional; conditions: ATCC 25923, 24 h, read-out: DIZ
How it was run: (§4)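 Bacteria were grown overnight at 37 °C in TSB to about 10^6 cfu/mL, and 100 µL was spread on Mueller Hinton agar. Sterile 6 mm discs were each loaded with 25 µL of a 10 mg/mL stock in 96% ethanol, giving 250 µg/disc. Ethanol served as the negative control. Plates were incubated 24 h at 37 °C. Inhibition zone diameter was measured including the disc, in triplicate, as mean ± SE.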

Aeromonas hydrophila [30] = experiment: Antibacterial activity against Aeromonas hydrophila FNSST 014 assessed as diameter of zone of inhibition at 250 ug/disc after 24 hrs by disc diffusion method; type: functional; conditions: FNSST 014, 24 h, read-out: DIZ; how it was run: as §4
Enterococcus faecalis [31] = experiment: Antibacterial activity against Enterococcus faecalis ATCC 29212 assessed as diameter of zone of inhibition at 250 ug/disc after 24 hrs by disc diffusion method; type: functional; conditions: ATCC 29212, 24 h, read-out: DIZ; how it was run: as §4
Pseudomonas aeruginosa [32] = experiment: Ratio of gentamicin MIC to compound MIC for Pseudomonas aeruginosa FNSST 982; type: functional
Bacillus cereus [33] = experiment: Antibacterial activity against Bacillus cereus ATCC 11778 assessed as diameter of zone of inhibition at 250 ug/disc after 24 hrs by disc diffusion method; type: functional; conditions: ATCC 11778, 24 h, read-out: DIZ; how it was run: as §4
Pseudomonas aeruginosa [34] = experiment: Antibacterial activity against Pseudomonas aeruginosa FNSST 982 assessed as diameter of zone of inhibition at 250 ug/disc after 24 hrs by disc diffusion method; type: functional; conditions: FNSST 982, 24 h, read-out: DIZ; how it was run: as §4
Escherichia coli [35] = experiment: Antibacterial activity against Escherichia coli FNSST 982 assessed as diameter of zone of inhibition at 250 ug/disc after 24 hrs by disc diffusion method; type: functional; conditions: FNSST 982, 24 h, read-out: DIZ; how it was run: as §4
Clostridium perfringens [36] = experiment: Antibacterial activity against Clostridium perfringens FNSST 4999 assessed as diameter of zone of inhibition at 250 ug/disc after 24 hrs by disc diffusion method; type: functional; conditions: FNSST 4999, 24 h, read-out: DIZ
How it was run: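 Disc diffusion per CLSI: 100 µL of 10^6 cfu/mL bacterial suspension spread on Mueller Hinton agar. 6 mm discs loaded with 25 µL of 10 mg/mL compound stock in 96% ethanol (250 µg/disc); ethanol as negative control. Incubated 24 h at 37 °C. Inhibition zone diameter measured in mm including the disc, triplicate, reported as mean ± SE.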

Aspergillus fumigatus = experiment: Antifungal activity against Aspergillus fumigatus FNSST 3833 assessed as diameter of zone of inhibition at 250 ug/disc after 72 hrs by disc diffusion method; type: functional; conditions: FNSST 3833, 72 h, read-out: DIZ
How it was run: (§5)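 Fungi were grown overnight at 30 °C in Sabouraud dextrose broth to 10^4 cfu/mL, and 100 µL was spread on Sabouraud dextrose agar. 6 mm discs carried 250 µg (25 µL of a 10 mg/mL stock in 96% ethanol), with ethanol as the negative control. Incubation was at 30 °C for 48 h (yeast) or 72 h (molds). Zone diameter was read including the disc, in triplicate, mean ± SE.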

Talaromyces funiculosus = experiment: Antifungal activity against Penicillium funiculosum FNSST 3724 assessed as diameter of zone of inhibition at 250 ug/disc after 72 hrs by disc diffusion method; type: functional; conditions: FNSST 3724, 72 h, read-out: DIZ; how it was run: as §5
Candida albicans = experiment: Antifungal activity against Candida albicans ATCC 10231 assessed as diameter of zone of inhibition at 250 ug/disc after 48 hrs by disc diffusion method; type: functional; conditions: ATCC 10231, 48 h, read-out: DIZ; how it was run: as §5
Klebsiella pneumoniae [37] = experiment: Antibacterial activity against Klebsiella pneumoniae FNSST 011 assessed as diameter of zone of inhibition at 250 ug/disc after 24 hrs by disc diffusion method; type: functional; conditions: FNSST 011, 24 h, read-out: DIZ; how it was run: as §4

GENTAMICIN
MIC (Enterobacter cloacae [1]): 4 µg/mL
MIC (Kluyvera intermedia): 2 µg/mL
MIC (Aeromonas hydrophila [2]): 8 µg/mL
MIC (Aeromonas caviae [3]): 32 µg/mL
MIC (Clostridium perfringens [4]): 0.5 µg/mL
inhibition zone (IZ) (Pseudomonas aeruginosa [5]): 9.2 mm
inhibition zone (IZ) (Staphylococcus aureus [6]): 23.9 mm
MIC (Escherichia coli [7]): 16 µg/mL
MIC (Pseudomonas aeruginosa [8]): > 8 µg/mL
MIC (Escherichia coli [9]): 32 µg/mL
MIC (Escherichia coli [10]): 64 µg/mL
inhibition zone (IZ) (Escherichia coli [11]): 11.5 mm
inhibition zone (IZ) (Klebsiella pneumoniae [12]): 18.2 mm
MIC (Enterobacter cloacae [13]): 128 µg/mL
inhibition zone (IZ) (Enterococcus faecalis [14]): 14.6 mm
inhibition zone (IZ) (Aeromonas hydrophila [15]): 12.6 mm
MIC (Pseudomonas aeruginosa [16]): 64 µg/mL
inhibition zone (IZ) (Clostridium perfringens [17]): 21.7 mm
inhibition zone (IZ) (Bacillus cereus [18]): 18.2 mm
MIC (Bacillus cereus [19]): 4 µg/mL
MIC (Staphylococcus aureus [20]): 1 µg/mL
MIC (Klebsiella pneumoniae [21]): 8 µg/mL
MIC [22]: 2 µg/mL
MIC (Escherichia coli [23]): 8 µg/mL
MIC (Klebsiella pneumoniae [24]): 32 µg/mL
MIC (Acinetobacter baumannii): 16 µg/mL
MIC (Aeromonas hydrophila [25]): 4 µg/mL
MIC (Aeromonas caviae [26]): 12.8 µg/mL
MIC (Enterobacter cloacae [27]): 256 µg/mL
MIC (Enterococcus faecalis [28]): 4 µg/mL

O/N=C/c1nccn1Cc1ccccc1
zone of inhibition at 250 µg/disc (Staphylococcus aureus [29]): 10.8 mm
zone of inhibition at 250 µg/disc (Aeromonas hydrophila [30]): 10.1 mm
MIC (Aeromonas hydrophila [2]): 25 µg/mL (≈ 124 µM)
MIC (Clostridium perfringens [4]): 50 µg/mL (≈ 248 µM)
zone of inhibition at 250 µg/disc (Enterococcus faecalis [31]): 14.9 mm
Ratio (Pseudomonas aeruginosa [32]): 5
MIC (Escherichia coli [9]): 25 µg/mL (≈ 124 µM)
zone of inhibition at 250 µg/disc (Bacillus cereus [33]): 17.5 mm
zone of inhibition at 250 µg/disc (Pseudomonas aeruginosa [34]): 17.9 mm
MIC (Pseudomonas aeruginosa [16]): 12.5 µg/mL (≈ 62.1 µM)
zone of inhibition at 250 µg/disc (Escherichia coli [35]): 17.3 mm
MIC (Bacillus cereus [19]): 6.25 µg/mL (≈ 31.1 µM)
MIC (Staphylococcus aureus [20]): 6.25 µg/mL (≈ 31.1 µM)
MIC (Klebsiella pneumoniae [21]): 25 µg/mL (≈ 124 µM)
zone of inhibition at 250 µg/disc (Clostridium perfringens [36]): 15.9 mm
zone of inhibition at 250 µg/disc (Aspergillus fumigatus): 11.5 mm
zone of inhibition at 250 µg/disc (Talaromyces funiculosus): 17.6 mm
zone of inhibition at 250 µg/disc (Candida albicans): 17.2 mm
zone of inhibition at 250 µg/disc (Klebsiella pneumoniae [37]): 15.8 mm
MIC (Enterococcus faecalis [28]): 6.25 µg/mL (≈ 31.1 µM)

From ChEMBL document CHEMBL3091449, “Synthesis and antimicrobial profile of N-substituted imidazolium oximes and their monoquaternary salts against multidrug resistant bacteria” (2013)
